In ChEMBL document CHEMBL2346582, “Guanidino anthrathiophenediones as G-quadruplex binders: uptake, intracellular localization, and anti-Harvey-Ras gene activity in bladder cancer cells” (J Med Chem, 2013):
Activity calls are given as the source filed them. The rule behind the calls is not given here.

How the values were obtained:
HEK293 = assay: Cellular uptake in human HEK293 cells at 0.5 to 10 uM after 10 mins to 8 hrs by flow cytometric analysis; assay type: ADME, cell-based; settings: hek293, 10 µM
How it was run: (§1)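 Flow cytometric uptake of 10 μM ligand over time (15 min, 1, 2, 6, 8 h; T24, and up to 8 h in NIH 3T3 and 293). Cells plated at 5 × 10^4 per well the day before. Ligand fluorescence detected in FL3 (680 nm), at least 10,000 cells acquired.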

T-24 [1] = assay: Cellular uptake in human T24 cells at 0.5 to 10 uM after 10 mins to 8 hrs by flow cytometric analysis; assay type: ADME, cell-based; settings: t-24, 10 µM; how it was run: as §1
Homo sapiens [2] = species on record: Homo sapiens; assay: Binding affinity to 32mer duplex DNA (unknown origin) at 5 uM by UV-vis titration
T-24 [3] = assay: Cellular uptake in human T24 cells assessed as accumulation in nucleoplasm at 2.5 uM after 2 hrs by propidium iodide staining-based confocal microscopic analysis; assay type: ADME, cell-based; settings: t-24, 2 h
How it was run: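 T24 cells plated (3 × 10^5) on coverslips and treated after 24 h with 2.5 μM ligand for 2 h. Fixed in 3% paraformaldehyde and permeabilized with Triton X-100. Cytoplasm immunostained for DRP1 with FITC secondary; nuclei stained with propidium iodide plus RNase A. Ligand red fluorescence excited at 543 nm; confocal Z-sections at 2 μm intervals.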

Homo sapiens [4] = species on record: Homo sapiens; assay: Thermal stabilization of human telomeric G-quadruplex FAM-TTAGGGTTAGGGTTAGGGTTAGGG-TAMRA DNA assessed as melting temperature at 1:5 DNA:ligand ratio by FRET assay
How it was run: (§2)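 Telomeric quadruplex (TTAGGG)4, 200 nM, dual-labelled, in 100 mM KCl, Tris-HCl buffer. Melted with ligand at r = 1, 2, 3, 4 or 5 ([ligand]/[quadruplex]). Samples equilibrated 5 min at 20 °C, then heated in 1 °C/min steps to 95 °C; TM read from the donor/acceptor emission.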

Homo sapiens [5] = species on record: Homo sapiens; assay: Thermal stabilization of human telomeric G-quadruplex FAM-TTAGGGTTAGGGTTAGGGTTAGGG-TAMRA DNA assessed as melting temperature at 1:4 DNA:ligand ratio by FRET assay; how it was run: as §2
Homo sapiens [6] = species on record: Homo sapiens; assay: Thermal stabilization of human telomeric G-quadruplex FAM-TTAGGGTTAGGGTTAGGGTTAGGG-TAMRA DNA assessed as melting temperature at 1:3 DNA:ligand ratio by FRET assay; how it was run: as §2
Homo sapiens [7] = species on record: Homo sapiens; assay: Thermal stabilization of human telomeric G-quadruplex FAM-TTAGGGTTAGGGTTAGGGTTAGGG-TAMRA DNA assessed as melting temperature at 1:2 DNA:ligand ratio by FRET assay; how it was run: as §2
Homo sapiens [8] = species on record: Homo sapiens; assay: Thermal stabilization of human telomeric G-quadruplex FAM-TTAGGGTTAGGGTTAGGGTTAGGG-TAMRA DNA assessed as melting temperature at 1:1 DNA:ligand ratio by FRET assay; how it was run: as §2

SMILES | Drug uptake (HEK293) | Drug uptake (T-24 [1]) | Activity (Homo sapiens [2]) | Drug uptake (T-24 [3]) | Tm (Homo sapiens [4]) [°C] | Tm (Homo sapiens [5]) [°C] | Tm (Homo sapiens [6]) [°C] | Tm (Homo sapiens [7]) [°C] | Tm (Homo sapiens [8]) [°C]
N=C(N)NCCNc1c2c(c(NCCNC(=N)N)c3sccc13)C(=O)c1ccccc1C2=O | Active | Active | Active | – | – | – | – | – | –
N=C(N)NCCCCNc1c2c(c(NCCCCNC(=N)N)c3sccc13)C(=O)c1ccccc1C2=O | – | – | – | Active | 83.7 | 81.1 | 79.1 | 76.3 | 58.5
